Assay results published in ChEMBL document CHEMBL1124568, “2,4-Diamino-5-benzylpyrimidines as antibacterial agents. 13. Some alkenyl derivatives with high in vitro activity against anaerobic organisms” (J Med Chem, 1989).
Values after ≈ are worked out from the molar mass of the structure shown.

What was measured:
Klebsiella pneumoniae = assay: Antibacterial (Klebsiella pneumoniae CN3632) activity compared to trimethoprim.; format: functional
Method in brief: (§1)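 Each MIC is divided by the MIC of trimethoprim run alongside. Serial dilutions were normally 0.1, 0.3, 1, 3, 10, etc., and occasionally 1, 5 and 10. For E. coli the value is the average over six strains.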

Proteus vulgaris = assay: Antibacterial (Proteus vulgaris CN329) activity compared to trimethoprim.; format: functional; method in brief: as §1
[1] = Antibacterial (Salmonella typhi CN512) activity compared to trimethoprim.; format: functional, salmonella typhosa
Fusobacterium nucleatum = assay: Ratio of antibacterial (Fusobacterium nucleatum) activities compared to that of trimethoprim and metronidazole; format: functional
Pasteurella multocida = assay: Antibacterial (Pasteurella multocides ATCC 6587) activity compared to trimethoprim.; format: functional; method in brief: as §1
Escherichia coli = assay: Antibacterial (Escherichia coli) activity compared to trimethoprim.; format: functional; method in brief: as §1
Klebsiella aerogenes = assay: Antibacterial (Enterobacter aerogenes 2201/86) activity compared to trimethoprim.; format: functional; method in brief: as §1
[2] = tested on: Bacteroides thetaiotaomicron; assay: Ratio of antibacterial (Bacteroides thetaiotaomicron) activities compared to that of trimethoprim and metronidazole; format: functional
Staphylococcus aureus = assay: Antibacterial (Staphylococcus aureus CN491) activity compared to trimethoprim.; format: functional; method in brief: as §1
Streptococcus pyogenes = assay: Antibacterial ([…] CN10) activity compared to trimethoprim.; format: functional; method in brief: as §1
Dihydrofolate reductase = molecular target: T1, Dihydrofolate reductase (Rattus norvegicus, UniProt Q920D2); assay: In vitro inhibition of rat liver dihydrofolate reductase.; settings: read-out: I50
T1 sequence (Q920D2 whole entry): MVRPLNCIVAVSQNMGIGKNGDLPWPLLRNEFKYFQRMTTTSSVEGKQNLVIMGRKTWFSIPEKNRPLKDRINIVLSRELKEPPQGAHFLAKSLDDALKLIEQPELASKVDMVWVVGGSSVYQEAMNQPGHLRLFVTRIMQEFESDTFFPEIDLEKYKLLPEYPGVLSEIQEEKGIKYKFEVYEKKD

Clostridioides difficile = assay: Ratio of antibacterial (Clostridium difficile) activities compared to that of trimethoprim and metronidazole; format: functional
Serratia marcescens = assay: Antibacterial (Serratia marcescens CN2398) activity compared to trimethoprim.; format: functional; method in brief: as §1
[3] = tested on: Mycolicibacterium smegmatis; assay: Antibacterial (Mycobacterium smegmatis S3254) activity compared to trimethoprim.; format: functional; method in brief: as §1
Clostridium perfringens = assay: Ratio of antibacterial (Clostridium perfringens) activities compared to that of trimethoprim and metronidazole; format: functional
Phocaeicola vulgatus = assay: Ratio of antibacterial (Bacteroides vulgatus) activities compared to that of trimethoprim and metronidazole; format: functional
Shigella flexneri = assay: Antibacterial (Shigella flexneri CN6007) activity compared to trimethoprim.; format: functional; method in brief: as §1
[4] = Half-life in dogs Plasma; format: ADME, organism-based, Canis lupus familiaris; settings: dog
Method in brief: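 Two fasted (18 h) male beagles received 5 mg/kg […] (free base), co-dosed with 5 mg/kg trimethoprim in propylene glycol. Jugular plasma was sampled from 0.17 to 24 h. Drug was extracted, separated by TLC and read by fluorescence densitometry. t1/2 came from least-squares linear regression of the postabsorption segment of the plasma curve.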

| Structure (SMILES) | MIC (Klebsiella pneumoniae) [µg/mL] | MIC (Proteus vulgaris) [µg/mL] | MIC [1] [µg/mL] | MIC (Fusobacterium nucleatum) [µg/mL] | MIC (Pasteurella multocida) [µg/mL] | MIC (Escherichia coli) [µg/mL] | MIC (Klebsiella aerogenes) [µg/mL] | MIC [2] [µg/mL] | MIC (Staphylococcus aureus) [µg/mL] | MIC (Streptococcus pyogenes) [µg/mL] | IC50 (Dihydrofolate reductase) [µM] | MIC (Clostridioides difficile) [µg/mL] | MIC (Serratia marcescens) [µg/mL] | MIC [3] [µg/mL] | MIC (Clostridium perfringens) [µg/mL] | MIC (Phocaeicola vulgatus) [µg/mL] | MIC (Shigella flexneri) [µg/mL] | half-life [4] [min] |
| --- | --- | --- | --- | --- | --- | --- | --- | --- | --- | --- | --- | --- | --- | --- | --- | --- | --- | --- |
| C/C=C/c1cc(Cc2cnc(N)nc2N)cc(OC)c1OC | 10 (≈ 33.3 µM) | 3 (≈ 9.99 µM) | 3 (≈ 9.99 µM) | 0.8 | 10 (≈ 33.3 µM) | 6 (≈ 20 µM) | 10 (≈ 33.3 µM) | 1.6 | 0.1 (≈ 0.333 µM) | 0.1 (≈ 0.333 µM) | 57 | > 25 | 1 (≈ 3.33 µM) | 3 (≈ 9.99 µM) | > 25 | 0.8 | 10 (≈ 33.3 µM) | 135 |
| C=CCc1cc(Cc2cnc(N)nc2N)cc(CC=C)c1O | 20 (≈ 67.5 µM) | 50 (≈ 169 µM) | 10 (≈ 33.7 µM) | 0.8 | 100 (≈ 337 µM) | 21 (≈ 70.9 µM) | 20 (≈ 67.5 µM) | 0.4 | 1 (≈ 3.37 µM) | 1 (≈ 3.37 µM) | 9.6 | > 25 | > 10 | 5 (≈ 16.9 µM) | > 25 | 0.8 | 50 (≈ 169 µM) |  |
| C=CCc1cc(Cc2cnc(N)nc2N)ccc1O | 20 (≈ 78 µM) | 50 (≈ 195 µM) | 100 (≈ 390 µM) | 0.8 | 10 (≈ 39 µM) | 16 (≈ 62.4 µM) | 10 (≈ 39 µM) |  | 10 (≈ 39 µM) | 2 (≈ 7.8 µM) | 94.5 | 25 | 20 (≈ 78 µM) | 5 (≈ 19.5 µM) | > 25 |  | 10 (≈ 39 µM) |  |
| C=CCc1cc(Cc2cnc(N)nc2N)cc(OC)c1O | 0.3 (≈ 1.05 µM) | 3 (≈ 10.5 µM) | 3 (≈ 10.5 µM) | 0.2 | 1 (≈ 3.49 µM) | 1 (≈ 3.49 µM) | 1 (≈ 3.49 µM) | 1.6 | 0.3 (≈ 1.05 µM) | 1 (≈ 3.49 µM) | 14.7 | > 25 | 3 (≈ 10.5 µM) | 3 (≈ 10.5 µM) | > 25 | 1.6 | 1 (≈ 3.49 µM) | 42 |
| CCCc1cc(Cc2cnc(N)nc2N)cc(OC)c1OC | 10 (≈ 33.1 µM) | 10 (≈ 33.1 µM) | 3 (≈ 9.92 µM) | 0.4 | 10 (≈ 33.1 µM) | 6 (≈ 19.8 µM) | 10 (≈ 33.1 µM) | 1.6 | 0.1 (≈ 0.331 µM) | 0.1 (≈ 0.331 µM) | 37 | > 25 | 3 (≈ 9.92 µM) | 3 (≈ 9.92 µM) | > 25 | 1.6 | 10 (≈ 33.1 µM) |  |
| C=CCc1cc(Cc2cnc(N)nc2N)cc(OC)c1OC | 10 (≈ 33.3 µM) | 10 (≈ 33.3 µM) | 3 (≈ 9.99 µM) | 0.4 | 10 (≈ 33.3 µM) | 6 (≈ 20 µM) | 10 (≈ 33.3 µM) | 1.6 | 0.1 (≈ 0.333 µM) | 0.3 (≈ 0.999 µM) | 50 | > 25 | 3 (≈ 9.99 µM) | 3 (≈ 9.99 µM) | > 25 | 1.6 | 10 (≈ 33.3 µM) | 50.4 |
| C=CCOc1ccc(Cc2cnc(N)nc2N)cc1OC | 10 (≈ 34.9 µM) | 3 (≈ 10.5 µM) | 10 (≈ 34.9 µM) | 0.8 | 10 (≈ 34.9 µM) | 7.6 (≈ 26.5 µM) | 10 (≈ 34.9 µM) |  | 10 (≈ 34.9 µM) | 3 (≈ 10.5 µM) | 49 | > 25 | 10 (≈ 34.9 µM) | 3 (≈ 10.5 µM) | > 25 |  | 10 (≈ 34.9 µM) |  |
| C=CCOc1ccc(Cc2cnc(N)nc2N)cc1CC=C | > 100 | > 50 | 1000 (≈ 3370 µM) | 0.8 | 500 (≈ 1690 µM) | 72 (≈ 243 µM) | > 100 |  | 10 (≈ 33.7 µM) | 2 (≈ 6.75 µM) | 11 | > 25 | > 10 | > 100 | > 25 |  | 500 (≈ 1690 µM) |  |
| C=CCc1cc(Cc2cnc(N)nc2N)cc(CCC)c1O | 30 (≈ 101 µM) | 30 (≈ 101 µM) | 100 (≈ 335 µM) | 0.4 | 30 (≈ 101 µM) | 5 (≈ 16.8 µM) | 30 (≈ 101 µM) | 0.8 | 3 (≈ 10.1 µM) | 1 (≈ 3.35 µM) | 2 | > 25 | 3 (≈ 10.1 µM) | 10 (≈ 33.5 µM) | > 25 | 0.8 | 30 (≈ 101 µM) |  |
